The term apparent Kd denotes a dissociation constant that holds for the conditions of the assay.

This data set has as its system MS2 coat protein. The experiment in a line: apparent Kd, MS2 coat protein; higher = weaker binding; RNA-MaP array; FMN 200 µM where present. The essentials: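 On Illumina sequencing-chip clusters, designs were transcribed by stalled E. coli RNA polymerase and titrated with SNAP-549-labelled MS2 coat protein (0.7 or 1.5 nM, doubling to 3 µM), without and then with constant ligand, in 100 mM Tris-HCl pH 7.5, 80 mM KCl, 4 mM MgCl2, BSA, DTT, yeast tRNA and Tween-20. Apparent Kd is the median of filtered per-cluster curve fits to green signal normalised to red-channel RNA signal and control-cluster median Fmax.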

The mark [1] stands for this setting: designed as: ON switch for flavin mononucleotide, no ligand.
The mark [2] stands for this setting: ligand present: flavin mononucleotide, designed as: ON switch for flavin mononucleotide.
The mark [3] stands for this setting: designed as: OFF switch for flavin mononucleotide, no ligand.
Where [4] appears, read: ligand present: flavin mononucleotide, designed as: OFF switch for flavin mononucleotide.

For the sequence “UAUUUUAACUAAGGAUAUCUAUAAUAAUUUGAAACAUGAGGAUCACCCAUGUUCAUGGGUUUUUAAGAGAAGGUAGAUGAAUAA”, the “apparent Kd” value was 59.8 nM under setting [1] and 26.1 nM under setting [2].

On to “CUUGUGUGAGGAUAUCAGUAGUAGUACGAUAGUAUUACUGCUGAGAAGGCACAUGAGGAUCACCCAUGUUCUUC”, for which the “apparent Kd” value is 28.1 nM under setting [3] and 24.1 nM under setting [4].

Regarding “UUAUUUUUUGAGGAUAUGCGACGUUUUUUCGUCGUAGAAGGCGAUACAUGAGGAUCACCCAUGUUUAUGGGCAU”, the “apparent Kd” value is 89.7 nM under setting [3] and 157 nM under setting [4].

Take “GAACCUAAGUCAGGAUAUGUCUAAGAAAACUGACAUGAGGAUCACCCAUGUGAAUGUAAAGCAUGGCAGAAGGGAUAUGGGUGG”: the “apparent Kd” value is, setting by setting: under setting [1], 171 nM; under setting [2], 315 nM.

“UGGUAACAUGAGGAUCACCCAUGUCAAAUGAAUCGAGGAUAUGGGAAUUAACAACACAAACUAGAAGGCGAAUUUG”: the “apparent Kd” value was 303 nM under setting [1] and 247 nM under setting [2].

For the sequence “CUCGUGUUAGGAUAUCGUGGCUGGGCUGGGACGUCCGAUGGCGAGAAGGGACAUGAGGAUCACCCAUGUAAAAC”, the “apparent Kd” value came out at 28.6 nM under setting [3] and 27.6 nM under setting [4].

Take “CUAGCAUACCGAGGAUAUUCAUAUAAUAAAUAAACAUGAGGAUCACCCAUGUGGCGAAAGCCUAGGGAGAAGGCGGAAUGCUAC”: the “apparent Kd” value came to 162 nM under setting [1] and 27 nM under setting [2].

For “GGGUACAUCGGAGGAUAUCAUGUAAAUACAUGAGGAUCACCCAUGUCGAUAGAGACAUCGGAGAUUGAGAAGGCCGAUGUACCG”, the “apparent Kd” value is, setting by setting: under setting [1], 41.7 nM; under setting [2], 300 nM.

With “UCGUAUACACAAGGAUAUCGAUGGCUUGUAGAUCCUACAUGAGGAUCACCCAUGUUUUUAUAUUGUGAGAAGGUGUAGUGUCUU”, the “apparent Kd” value reads like this: under setting [1], 1170 nM; under setting [2], 1910 nM.

Consider “CAGUAUUUCGAAGGAUAUGGUUACAUGAGGAUCACCCAUGUAUUUUUUGUGAUCUUAAAAUUGAUCCAGAAGGUCGUAUAACUG”, for which the “apparent Kd” value under setting [3] was 101 nM and the “apparent Kd” value under setting [4] was 232 nM.

Consider “CAGCGCUGUCGAGAGGAUAUGCGGUGAUGGACAUGAGGAUCACCCAUGUUAGCGAUGGCAUUACGGUAGAAGGCUCUACAGCUGC”, for which the “apparent Kd” value runs as follows: under setting [1], 40.3 nM; under setting [2], 16.4 nM.

“UAUCCACAUGAGGAUCACCCAUGUGAGGAUAUGAUACUAUGUACUUCGGUACAUAGUAUCAGAAGGCACAGGUC”: the “apparent Kd” value is, setting by setting: under setting [3], 21.3 nM; under setting [4], 36.3 nM.

Take “AUAUCACAAUUAGAACCAAUACGAACAUGAGGAUCACCCAUGUAGGAUAUGCUAGAAGUUGUGUUGCAGAAGGACAUAUACAUU”: the “apparent Kd” value is, setting by setting: under setting [3], 7.63 nM; under setting [4], 6.63 nM.

In the case of “GUUUUGGGAGGAUAUAUGUGGAUUAUUUUCGUAUGUUGUUUACAUGAGGAUCACCCAUGUAGAAGGUCUAGAGC”, the “apparent Kd” value came to 68.3 nM under setting [3] and 198 nM under setting [4].

Turning to “CUGAUGUUAGGAUAUCAGGUUGCGCGCGAAGGCACGCAGCAUGAGAAGGAACAUGAGGAUCACCCAUGUGACGA”, the “apparent Kd” value was 40.6 nM under setting [3] and 132 nM under setting [4].

As for “UCCCUAGAAGUAAGGAUAUGUCGAUGGCCAAUUCGAUAGAAGGUACAUGAGGAUCACCCAUGUGACCUACUGGG”, the “apparent Kd” value reads like this: under setting [3], 15.7 nM; under setting [4], 23.7 nM.

As to “GAGCGGGAAACAUGAGGAUCACCCAUGUAAUAAAUCCUCAAGUAGGAUAUGCACACGAGAAGUGUGCAGAAGGGCUACCCGGUC”, the “apparent Kd” value by setting is: under setting [3], 29.7 nM; under setting [4], 46.2 nM.

Take “AUUAUAUAGAAAGGAUAUUGAUUAUUAUUUUAACAUGAGGAUCACCCAUGUAGCCUUAUGUAUAACAAGAAGGUUCAUUUAUUA”: the “apparent Kd” value came out at 75.9 nM under setting [3] and 89.5 nM under setting [4].

“UCGGCGCGAGGAUAUACGUUUGCGCGUUUUCGUUUGCGCGUACAUGAGGAUCACCCAUGUAGAAGGCGCGCGGC”: the “apparent Kd” value is 13.1 nM under setting [3] and 13.4 nM under setting [4].

Regarding “CAUCAUGCGUCUAAGGAUAUGUCUCACAAGACAUGAGGAUCACCCAUGUAGAAUAAAUAAAUGAUGCAGAAGGUGGAGCGCAUGC”, the “apparent Kd” value was 343 nM under setting [1] and 57.4 nM under setting [2].

Regarding “UUUGUUGUUGUGAGGAUAUCGUUGUUAUUUUGAAACGAGAAGGCACAUGAGGAUCACCCAUGUUUGUUGAUGGU”, the “apparent Kd” value by setting is: under setting [3], 43.9 nM; under setting [4], 122 nM.

For the sequence “GUGGUCAGACAUGAGGAUCACCCAUGUGGAAUAAAUAACGUCAAGGAUAUUCAAUAUAGGAUAUAGAAGAAGGUGAGAUUGGUG”, the “apparent Kd” value reads like this: under setting [1], 153 nM; under setting [2], 177 nM.

For the sequence “UGUCCAUAGCAGAAGGACAUGAAUACAUGAGAAAACAUGAGGAUCACCCAUGUAGGAUAUGCUAUGGACUAAGAGCGAAAGCUC”, the “apparent Kd” value is, setting by setting: under setting [3], 12.2 nM; under setting [4], 91.9 nM.

Regarding “GGUACACAUGAGGAUCACCCAUGUCAGGAUAUCUGGAUACUCUUUAUUUUAGAUAUCCAGAGAAGGGACGUGCC”, the “apparent Kd” value worked out at 30.8 nM under setting [3] and 40.9 nM under setting [4].

Take “GAACUGAAGCAUAGCUUUAGUCGUACAUGAGGAUCACCCAUGUAGGAUAUGGUAGGCAUAGCUUACUAGAAGGAUAGAGUGAUU”: the “apparent Kd” value runs as follows: under setting [3], 96.5 nM; under setting [4], 67.9 nM.

In the case of “GGGUACAUCGGAGGAUAUCAUGUAAAUACAUGAGGAUCACCCAUGUCGAUGGAGCCAUCGGAGAUUGAGAAGGCCGAUGUACCG”, the “apparent Kd” value worked out at 14.3 nM under setting [1] and 5.63 nM under setting [2].

Take “UGUUGUAUUACAGGAUAUCUAUUAUUUUUAUUUAGAGAAGGGUAUUCACAUGAGGAUCACCCAUGUAUAUACGAGGAAGUUGUG”: the “apparent Kd” value under setting [1] turned out to be 52.6 nM and the “apparent Kd” value under setting [2] stood at 58.9 nM.

As for “UCGCUGCGAGGAUAUACGUUUGCGCGCUUUCGUUUGCGCGUACAUGAGGAUCACCCAUGUAGAAGGCGCGCCGC”, the “apparent Kd” value turned out to be 15.9 nM under setting [3] and 15.9 nM under setting [4].

As for “UGGUCAACAUCAGGAUAUUAACAUGGGCUACACUAAGAAGGGAUAAUGAAAUACGAACUAAACGCACAUGAGGAUCACCCAUGU”, the “apparent Kd” value reads like this: under setting [1], 34.4 nM; under setting [2], 25 nM.

Turning to “AAGCCACAUGAGGAUCACCCAUGUAUUUGACAGCGAGGAUAUGGGCCGCCAUGACGAGCACCAGAAGGCGCUGGUA”, the “apparent Kd” value by setting is: under setting [1], 20.9 nM; under setting [2], 16.3 nM.

As for “GGGUAGAUCGGAGGAUAUCAUGUAAAUACAUGAGGAUCACCCAUGUCGAUGGAGACAUCGGAGAUUGAGAAGGCCGAUGUACCG”, the “apparent Kd” value came out at 166 nM under setting [1] and 8.4 nM under setting [2].

“GGAUAAGACAGAGGAUAUACGUGCUAGAGAUACUAGCAAAAUUUCCUCACAUGAGGAUCACCCAUGUAGAAGGCUGUCCUAUCG”: the “apparent Kd” value was 16.9 nM under setting [3] and 291 nM under setting [4].

Regarding “ACUUGCUUGCAGAAGGGUGACAUGAGGAUCACCCAUGUAGCGGGCCGGCGUAAAGUCAGCGCGCCACAGGAUAUGCAGGCCUCG”, the “apparent Kd” value reads like this: under setting [1], 25.2 nM; under setting [2], 58.5 nM.

As to “GUUGCACAAAUUAACAUGAGGAUCACCCAUGUCAAAAGACAUGAGGAUAUGGAUCUGAAGAAGAUCCAGAAGGCAUAGUGCUAA”, the “apparent Kd” value under setting [1] is 370 nM and the “apparent Kd” value under setting [2] came out at 23.7 nM.

As to “AAUAUGAGCUGGUCUAAACUCAAAACAUGAGGAUCACCCAUGUAGGAUAUCAGCACGAUAAGUGCUGAGAAGGACAUCCAGCUC”, the “apparent Kd” value is, setting by setting: under setting [3], 16.7 nM; under setting [4], 20.5 nM.

For “ACUGAAGUCACAGGAUAUCAUAUGCCGGCACAUUGAGAAGGGUGACUGGGCUACAUGAGGAUCACCCAUGUGCCGUCGUAACAA”, the “apparent Kd” value is 29.8 nM under setting [1] and 36.9 nM under setting [2].

The record behind these values is the EternaBench riboswitch data.
